{
  "source": "paper PMC7717620",
  "about": "(Nucleosides, nucleotides & nucleic acids, 2019)",
  "key": {"[1]": {"tested_on": "primary monkey hepatocytes", "test": "intracellular metabolism in primary monkey hepatocytes", "assay_type": "in vitro ADME", "conditions": "50 μM, 4 h"}, "various cell lines": {"tested_on": "various cell lines", "conditions": "up to 100 μM; cited from earlier work"}, "Huh-7 cells": {"tested_on": "Huh-7 cells", "test": "intracellular metabolism in Huh-7 cells", "assay_type": "in vitro ADME, human", "conditions": "Huh-7, 50 μM, 4 h"}, "[2]": {"tested_on": "primary mouse hepatocytes", "test": "intracellular metabolism in primary mouse hepatocytes", "assay_type": "in vitro ADME", "conditions": "50 μM, 4 h"}, "primary rat hepatocytes": {"tested_on": "primary rat hepatocytes", "test": "intracellular metabolism in primary rat hepatocytes", "assay_type": "in vitro ADME", "conditions": "50 μM, 4 h"}, "human cardiomyocytes [3]": {"tested_on": "human cardiomyocytes", "test": "recording of human cardiomyocyte beating patterns", "assay_type": "cell-based"}, "HepG2 cells [4]": {"tested_on": "HepG2 cells", "test": "intracellular metabolism in HepG2 cells", "assay_type": "in vitro ADME, human", "conditions": "HepG2, 50 μM, 4 h"}, "human cardiomyocytes [5]": {"tested_on": "human cardiomyocytes", "test": "cellular accumulation and metabolism in human cardiomyocytes", "assay_type": "in vitro ADME", "conditions": "10 μM"}, "[6]": {"test": "single dose escalation and seven day repeat dosing in rats", "conditions": "rat, in vivo"}, "[7]": {"test": "single dose escalation and seven day repeat dosing in dogs", "conditions": "dog, in vivo"}, "HepG2 cells [8]": {"tested_on": "HepG2 cells", "conditions": "up to 50 μM; cited from earlier work"}, "[9]": {"tested_on": "primary human hepatocytes", "test": "intracellular metabolism in primary human hepatocytes", "assay_type": "in vitro ADME", "conditions": "50 μM, 4 h"}, "[10]": {"tested_on": "HCV genotype 1 b RNA replication", "test": "subgenomic HCV replicon system, inhibition of HCV RNA replication in Huh-7 cells", "assay_type": "cell-based, hepatitis C virus", "conditions": "HCV genotype 1 b subgenomic replicon", "in_short": "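HCV genotype 1b subgenomic replicon in Huh-7 cells. HCV RNA and cellular ribosomal RNA were extracted and amplified, so replication and cytotoxicity were read in the same cells.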"}, "primary dog hepatocytes": {"tested_on": "primary dog hepatocytes", "test": "intracellular metabolism in primary dog hepatocytes", "assay_type": "in vitro ADME", "conditions": "50 μM, 4 h"}},
  "note": "“Also recorded” adds a separate entry of the source.",
  "data": [
    {"compound": "CC(C)OC(=O)CCc1ccccc1OP(=O)(N[C@@H](C)C(=O)OC(C)C)OC[C@H]1O[C@@H](n2cnc3c(N)nc(N)nc32)[C@](C)(O)[C@@H]1O", "note": "(stereo partly drawn) [DAPN-PD, Isopropyl 3-(2-(((((2R,3R,4R,5R)-5-(2,6-diamino-9H-purin-9-yl)-3,4-dihydroxy-4-methyltetrahydrofuran-2-yl)methoxy)(((S)-1-isopropoxy-1-oxopropan-2-yl)amino)phosphoryl)oxy)phenyl)propanoate]", "values": [
      {"measurement": "Intracellular concentration: Prodrugs", "setting": "[1]", "value": "160 ± 4", "unit": "pmol/10^6 cells"},
      {"measurement": "in vitro cytotoxicity in various cell lines", "setting": "various cell lines", "value": "no in vitro cytotoxicity"},
      {"measurement": "Intracellular concentration: Prodrugs", "setting": "Huh-7 cells", "value": "170 ± 4", "unit": "pmol/10^6 cells"},
      {"measurement": "Intracellular concentration: 2’-C-Me-G", "setting": "[2]", "value": "BLOQ"},
      {"measurement": "Intracellular concentration: Prodrugs", "setting": "[2]", "value": "13 ± 1", "unit": "pmol/10^6 cells"},
      {"measurement": "Intracellular concentration: Prodrugs", "setting": "primary rat hepatocytes", "value": "0.90 ± 0.50", "unit": "pmol/10^6 cells"},
      {"measurement": "Beating rate of human cardiomyocytes", "setting": "human cardiomyocytes [3]; 2 μM, 2 h", "value": "33.5 ± 0.7", "unit": "beats/minute"},
      {"measurement": "Beating rate of human cardiomyocytes", "setting": "human cardiomyocytes [3]; 2 μM, 4 h", "value": "34.0 ± 0", "unit": "beats/minute"},
      {"measurement": "Beating rate of human cardiomyocytes", "setting": "human cardiomyocytes [3]; 2 μM, 8 h", "value": "37.0 ± 0", "unit": "beats/minute"},
      {"measurement": "Beating rate of human cardiomyocytes", "setting": "human cardiomyocytes [3]; 2 μM, 12 h", "value": "36.0 ± 0", "unit": "beats/minute"},
      {"measurement": "Beating rate of human cardiomyocytes", "setting": "human cardiomyocytes [3]; 2 μM, 24 h", "value": "34.0 ± 1.4", "unit": "beats/minute"},
      {"measurement": "Beating rate of human cardiomyocytes", "setting": "human cardiomyocytes [3]; 2 μM, 48 h", "value": "27.5 ± 0.7", "unit": "beats/minute"},
      {"measurement": "change in beating rate or rhythm of cardiomyocytes (observation)", "setting": "human cardiomyocytes [3]; 2 μM, up to 48 h", "value": "did not observe beating changes"},
      {"measurement": "Beating rate of human cardiomyocytes", "setting": "human cardiomyocytes [3]; 10 μM, 2 h", "value": "24.5 ± 0.7", "unit": "beats/minute"},
      {"measurement": "Beating rate of human cardiomyocytes", "setting": "human cardiomyocytes [3]; 10 μM, 4 h", "value": "23.5 ± 0.7", "unit": "beats/minute"},
      {"measurement": "Beating rate of human cardiomyocytes", "setting": "human cardiomyocytes [3]; 10 μM, 8 h", "value": "26.0 ± 1.4", "unit": "beats/minute"},
      {"measurement": "Beating rate of human cardiomyocytes", "setting": "human cardiomyocytes [3]; 10 μM, 12 h", "value": "25.5 ± 0.7", "unit": "beats/minute"},
      {"measurement": "Beating rate of human cardiomyocytes", "setting": "human cardiomyocytes [3]; 10 μM, 24 h", "value": "25.5 ± 0.7", "unit": "beats/minute"},
      {"measurement": "Beating rate of human cardiomyocytes", "setting": "human cardiomyocytes [3]; 10 μM, 48 h", "value": "25.5 ± 0.7", "unit": "beats/minute"},
      {"measurement": "change in beating rate or rhythm of cardiomyocytes (observation)", "setting": "human cardiomyocytes [3]; 10 μM, up to 48 h", "value": "changes to both beat rate and rhythm were noted; also recorded: caused the beat rate to decrease"},
      {"measurement": "Beating rate of human cardiomyocytes", "setting": "human cardiomyocytes [3]; 50 μM, 2 h", "value": "21.5 ± 0.7", "unit": "beats/minute"},
      {"measurement": "Beating rate of human cardiomyocytes", "setting": "human cardiomyocytes [3]; 50 μM, 4 h", "value": "21.0 ± 0", "unit": "beats/minute"},
      {"measurement": "Beating rate of human cardiomyocytes", "setting": "human cardiomyocytes [3]; 50 μM, 8 h", "value": "22.0 ± 0", "unit": "beats/minute"},
      {"measurement": "Beating rate of human cardiomyocytes", "setting": "human cardiomyocytes [3]; 50 μM, 12 h", "value": "21.0 ± 0", "unit": "beats/minute"},
      {"measurement": "Beating rate of human cardiomyocytes", "setting": "human cardiomyocytes [3]; 50 μM, 24 h", "value": "19.0 ± 0", "unit": "beats/minute"},
      {"measurement": "Beating rate of human cardiomyocytes", "setting": "human cardiomyocytes [3]; 50 μM, 48 h", "value": "17.0 ± 0", "unit": "beats/minute"},
      {"measurement": "rhythm of cardiomyocytes (observation)", "setting": "human cardiomyocytes [3]; 10 and 50 μM", "value": "altered and irregular"},
      {"measurement": "change in beating rate of cardiomyocytes (observation)", "setting": "human cardiomyocytes [3]; 10 and 50 μM, up to 48 h", "value": "the beating rate dropped within 2 h then remained at a reduced rate out to 48 h"},
      {"measurement": "Intracellular concentration: Prodrugs", "setting": "HepG2 cells [4]", "value": "390 ± 33", "unit": "pmol/10^6 cells"},
      {"measurement": "Intracellular concentration in human cardiomyocytes: Prodrugs", "setting": "human cardiomyocytes [5]; 4 h", "value": "70 ± 3", "unit": "pmol/10^6 cells"},
      {"measurement": "Intracellular concentration in human cardiomyocytes: Prodrugs", "setting": "human cardiomyocytes [5]; 8 h", "value": "51 ± 1", "unit": "pmol/10^6 cells"},
      {"measurement": "intact prodrug level, times lower than BMS-986094", "setting": "human cardiomyocytes [5]; human cardiomyocytes, 8 h", "value": 16, "unit": "times"},
      {"measurement": "NOAEL at 7 day", "setting": "[6]", "value": "< 40", "unit": "mg/kg/day"},
      {"measurement": "NOAEL at 7 day", "setting": "[7]", "value": "< 40", "unit": "mg/kg/day"},
      {"measurement": "mitochondrial toxicity or increase in lactic acid levels", "setting": "HepG2 cells [8]", "value": "no mitochondrial toxicity or increase in lactic acid levels"},
      {"measurement": "Intracellular concentration: Prodrugs", "setting": "[9]", "value": "70 ± 6", "unit": "pmol/10^6 cells"},
      {"measurement": "Replicon Huh-7 EC50", "setting": "[10]", "value": "sub-micromolar"},
      {"measurement": "Intracellular concentration: Prodrugs", "setting": "primary dog hepatocytes", "value": "6.3 ± 1.5", "unit": "pmol/10^6 cells"}
    ]}
  ]
}
